Test results reported in ChEMBL document CHEMBL1135167, “Synthesis and antifungal activity of the 2,2,5-tetrahydrofuran regioisomers of SCH 51048” (2002).

What was measured:
Type in all cases: functional
Aspergillus sp. = experiment: Compound was tested for inherent antifungal geometric minimum inhibitory concentration (GMMIC) against Aspergillus in serial dilution from 64 to 0.0313 ug/mL
In short: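 Broth microdilution in Sabouraud dextrose broth, pH 5.7. Compound dissolved in DMSO or ethanol and serially diluted in medium. Inoculum ~10^4/cc, incubated at 27 °C for 72 h. MIC is the lowest concentration giving complete growth inhibition by visual reading. Geometric mean taken across the Aspergillus isolates.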

Candida = experiment: Compound was tested for inherent antifungal geometric minimum inhibitory concentration (GMMIC) against Candida albicans and Candida tropicalis in serial dilution from 64 to 0.0313 ug/mL
In short: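 Eagle's minimum essential medium, pH 7.0. Compound in DMSO or ethanol, serially diluted in medium, inoculum 5×10^2/cc. Incubated at 37 °C under CO2 for 48 h. MIC is the lowest concentration with complete visible growth inhibition in microtiter wells. Geometric mean over C. albicans and C. tropicalis strains.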

Arthrodermataceae = experiment: Compound was tested for inherent antifungal geometric minimum inhibitory concentration (GMMIC) against Dermatophytes in serial dilution from 64 to 0.0313 ug/mL
In short: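 Sabouraud dextrose broth, pH 5.7, inoculum ~10^4/cc, 27 °C, read visually at 72 h. MIC is the lowest concentration giving complete growth inhibition. Compound in DMSO or ethanol, serially diluted in broth. Geometric mean over T. mentagrophytes D24 and D30, T. rubrum D54 and D61, T. tonsurans D73 and M. canis D18.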

| Structure (SMILES) | GMMIC (Aspergillus sp.) | GMMIC (Candida) | GMMIC (Arthrodermataceae) |
| --- | --- | --- | --- |
| CCC(CC)n1ncn(-c2ccc(N3CCN(c4ccc(OC[C@@H]5CC[C@@](Cn6cncn6)(c6ccc(F)cc6F)O5)cc4)CC3)cc2)c1=O | >=128 ug ml-1 | <=0.1 ug ml-1 | >=128 ug ml-1 |
| CCC(CC)n1ncn(-c2ccc(N3CCN(c4ccc(OC[C@@H]5CO[C@@](Cn6cncn6)(c6ccc(F)cc6F)C5)cc4)CC3)cc2)c1=O | 0.04 µg/mL | <=0.04 ug ml-1 | >=0.06 ug ml-1 |
| CCC(CC)n1ncn(-c2ccc(N3CCN(c4ccc(OC[C@H]5CC[C@](Cn6cncn6)(c6ccc(F)cc6F)O5)cc4)CC3)cc2)c1=O | 0.25 µg/mL | 0.02 µg/mL | >=0.35 ug ml-1 |
| CCC(C)n1ncn(-c2ccc(N3CCN(c4ccc(OCC5COC(Cn6cncn6)(c6ccc(Cl)cc6Cl)O5)cc4)CC3)cc2)c1=O (racemic) [ITRACONAZOLE] | 0.3 µg/mL | 0.04 µg/mL | >=0.89 ug ml-1 |
| CCC(CC)n1ncn(-c2ccc(N3CCN(c4ccc(OC[C@H]5CO[C@](Cn6cncn6)(c6ccc(F)cc6F)C5)cc4)CC3)cc2)c1=O | >=128 ug ml-1 | 0.27 µg/mL | >=128 ug ml-1 |
